Assay outcomes from PubChem BioAssay.
Compounds with a hit are over-represented: about 1.2% of the library has one in this group of screens.
A3G deaminase: APOBEC3G (human) deaminase inhibition. inhibition, % at 20 µM. hit rate 0.28% among 330,000. recombinant A3G, ssDNA deamination FAM/TAMRA fluorescence;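 active = inhibition of at least 40% at 20 µM, with no more than 30% in the related APOBEC3A deaminase screen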;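 note: plate controls were DMSO wells with A3G for no effect and wells lacking A3G enzyme for full effect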
Target sequence (Q9HC16 whole entry, looked up): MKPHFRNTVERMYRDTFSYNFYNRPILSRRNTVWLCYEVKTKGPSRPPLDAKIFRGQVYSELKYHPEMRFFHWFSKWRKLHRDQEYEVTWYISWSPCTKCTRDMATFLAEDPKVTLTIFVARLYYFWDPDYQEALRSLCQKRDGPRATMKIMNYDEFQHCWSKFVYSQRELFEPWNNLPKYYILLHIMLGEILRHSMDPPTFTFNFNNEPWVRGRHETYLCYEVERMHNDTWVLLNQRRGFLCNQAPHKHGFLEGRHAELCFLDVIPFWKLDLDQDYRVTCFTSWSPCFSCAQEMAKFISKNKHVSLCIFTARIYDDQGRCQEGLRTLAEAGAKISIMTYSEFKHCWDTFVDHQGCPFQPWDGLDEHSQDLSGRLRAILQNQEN
FN deposition inh: fibronectin deposition inhibition; AH1F fibroblasts, Alexa488-fibronectin deposition fluorescence, overnight; inhibition, % at 12.6 µM; hit rate 0.086% among 350,000;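 active = mean inhibition across replicates of 30% or more, regardless of how many single replicates reach that level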;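 note: positive control wells lacked labelled fibronectin entirely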
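Assay system: AH1F fibroblasts / Quantity: 10000 cells per well / Medium: DMEM plus 2% serum, read in PBS / Reagent: labelled fibronectin 24 nM / Dosing: single dose, pinned / Times: 1 h cell attachment, overnight exposure to compound and label / Signal: fluorescence, ex 485 nm, em 525 nm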
ABHD5 PLIN5 PPI: blocks binding of human ABHD5 to perilipin-5; hit rate 0.78% among 360,000; AID 602281; inhibition, % at 4 µM; Q00G26+Q8WTS1; Split G. princeps luciferase complementation, luminescence, 4 h;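 active = inhibition above the mean inhibition across every tested compound plus 3 SD, cut at about 22% in these data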;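 note: 0% = DMSO only wells and the 100% control is not disclosed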
APOBEC3A inh: blocks human APOBEC3A ssDNA deamination | recombinant A3A, FAM/TAMRA ssDNA deamination fluorescence | hit rate 0.41% among 330,000 | inhibition, % at 20 µM;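 active = at least 40% inhibition at 20 µM here, with at most 30% in a related deaminase screen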;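 note: plate controls were A3A with DMSO for no effect and wells lacking A3A enzyme for full effect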
Target sequence (P31941 whole entry, looked up): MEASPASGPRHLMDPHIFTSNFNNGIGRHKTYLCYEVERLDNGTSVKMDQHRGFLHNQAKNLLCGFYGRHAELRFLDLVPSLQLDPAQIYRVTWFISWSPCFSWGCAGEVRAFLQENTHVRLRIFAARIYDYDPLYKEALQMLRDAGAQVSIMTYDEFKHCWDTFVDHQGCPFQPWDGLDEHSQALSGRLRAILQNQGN
A3A conf: confirmation of human APOBEC3A DNA deaminase inhibitors; hit rate 63% among 1,400; shares compounds with APOBEC3A inh; recombinant A3A, ssDNA deaminase UDG fluorescence assay; inhibition, % at 20 µM;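 active = inhibition reaching a set limit, 80% of the first screen's cutoff, at 20 µM in any replicate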;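 note: plate controls were DMSO wells with A3A for no effect and wells lacking A3A enzyme for full effect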
UDG ctr A3A: counter-screen for APOBEC3A inhibitors: UDG | inhibition, % at 20 µM | shares compounds with APOBEC3A inh | 1,000 tested, under 10 active | UDG counterscreen, FAM/TAMRA uracil oligo fluorescence; call rule not given here
The depositor's hits bear a star; . = not tested or not shown; ! = not active in a repeat.

SMILES	A3G deaminase	FN deposition inh	ABHD5 PLIN5 PPI	APOBEC3A inh	A3A conf	UDG ctr A3A
Cc1ccc(C)c(NC(=O)CSc2ncnc3nc[nH]c23)c1	5	.	-6	47*	31*	-3
COc1ccc2c(c1)cc(C(=O)N[C@@H](Cc1ccccc1)C(=O)O)n2C	-6	.	-3	-5	.	.
COc1ccc(C(CC(=O)N2CCOCC2)c2c(OC)cc(OC)c3c(-c4ccccc4)cc(=O)oc23)cc1 (configuration not stated)	11	-17	-5	60*	48*	-2
C[C@H](CO)N1C[C@H](C)[C@@H](CN(C)S(=O)(=O)c2ccc(F)cc2)Oc2ccc(NC(=O)Nc3ccc4c(c3)OCO4)cc2CC1=O	.	-2	.	.	.	.
Cc1cc(=O)oc2c1c(C)nn2-c1nn[nH]n1	23	6	-4	59*	72*	-2
COc1cc(C(CC(=O)N2CCCC2)c2c(OC)cc(OC)c3c(-c4ccccc4)cc(=O)oc23)cc(OC)c1OC (configuration not stated)	7	7	3	43*	30	.
Cc1ccccc1COc1ccc(-c2nnn(CC(=O)O)n2)cc1	-1	6	1	40*	23	2
CCn1cc(/C=C(\NC(=O)c2ccccc2F)C(=O)NCCN2CCOCC2)c2ccccc21	-2	8	5	81*	-7	2
CO[C@@H]1CN(C)C(=O)c2cc(NC(=O)CC(F)(F)F)ccc2OC[C@@H](C)N(C(C)=O)C[C@@H]1C	.	-11	.	.	.	.
COc1ccc([N+](=O)[O-])cc1CSc1ccccn1	7	2	1	52*	46*	2
O=C(C[C@@H]1CC[C@@H](NS(=O)(=O)c2ccc(F)cc2)[C@H](CO)O1)NCc1ccccc1F	.	-6	.	.	.	.
O=C(Nc1nnc(SCc2c(Cl)cccc2Cl)s1)C1CC(=O)N(c2ccc3c(c2)OCCO3)C1 (configuration not stated)	21	.	-7	64*	23	.
O=C(COc1ccc(Cl)cc1)OCC(=O)N1CCCC1	-4	.	1	55*	-1	3
CCNc1ccc(Br)cc(C(=O)/C=C/c2ccc3c(c2)OCO3)c1=O	28	.	19	46*	19*	-4
O=C(C[C@@H]1C[C@H]2c3cc(NC(=O)C4CCC4)ccc3O[C@H]2[C@H](CO)O1)NCc1cccnc1	.	-3	.	.	.	.
COc1ccc(S(=O)(=O)Nc2ccc3c(c2)C(=O)N([C@H](C)CO)C[C@@H](C)[C@H](CN(C)C(=O)Nc2ccc(C(F)(F)F)cc2)O3)cc1	.	0	.	.	.	.
COc1ccccc1S(=O)(=O)N[C@H]1CC[C@@H](CCn2cc(C3CCCC3)nn2)O[C@@H]1CO	.	1	.	.	.	.
COc1ccc(-c2csc(N(CCCN(C)C)C(=O)c3ccccc3F)n2)cc1	-9	4	-2	48*	-6	-1
CCOCc1cnc(C)nc1NCC(=O)c1c(C)[nH]c2cc(C)ccc12	27	.	10	56*	64*	1
CC(C)=CCc1c(O)ccc2c1OC(c1ccc(O)c(O)c1)CC2=O (configuration not stated)	-11	.	-2	-3	.	.
COc1cccc(/C=C/c2ccc3cccc(O)c3n2)c1OC	-6	3	3	-3	.	.
CC(C)NC(=O)N1C[C@@H]2C(c3ccc(Br)cc3)[C@H](C1)N2Cc1ccc(F)cc1 (some centres not stated)	.	-19	.	.	.	.
O=C(NC1CCCCC1)C(c1ccncc1)n1c(=O)c(-c2ccccc2)nc2ccccc21 (configuration not stated)	.	1	0	.	.	.
COc1cc(OC)c(C(=O)C=Cc2ccc(OC)c(OC)c2)c(OC)c1	.	-8	20	.	.	.
COc1cc(C(N)=O)cc(Cl)c1OC	-4	-3	1	0	.	.
SMILES	A3G deaminase	FN deposition inh	ABHD5 PLIN5 PPI	APOBEC3A inh	A3A conf	UDG ctr A3A
Cc1ccc(S(=O)(=O)O/N=C2\CCCc3ccccc32)cc1	-7	.	3	-1	.	.
COCCN(CCOC)Cc1c(O)ccc2c1O/C(=C\c1ccco1)C2=O	14	-2	16	56*	27*	2
CC1CCC(C(C)C)C(OCC(O)C[N+]2(C)CCCCC2)C1 (configuration not stated)	14	1	-1	78*	74*	3
CC(C)(C)C1CCC(OC(=O)C[N+]2(C)CCCC2)CC1 (configuration not stated)	15	2	1	47*	79*	2
CCS(=O)(=O)N1[C@H](CO)[C@@H](c2ccccc2)C12CN(C(=O)C1CC1)C2	.	-11	.	.	.	.
CCS(=O)(=O)Nc1ccc2c(c1)C(=O)N(C)[C@@H]1CC[C@@H](CC(=O)NCCOC)O[C@H]1CO2	.	3	.	.	.	.
CCN(CC)C(=O)c1ccc(/C=C/c2c[nH]c3ccccc23)[n+](C)c1	13	-17	4	42*	68*	4
COc1ccc(CCCc2nnc(SCC(=O)Nc3ccc(OC)cc3)o2)cc1	16	.	-3	45*	71*	6
Cc1ccc2cc(C)c(SCC(=O)NCc3ccco3)nc2c1	-1	0	1	8	.	.
COc1ccc(S(=O)(=O)N(C)C[C@H]2Oc3ccc(NC(=O)CCCCCC(=O)Nc4ccccc4N)cc3C(=O)N([C@@H](C)CO)C[C@@H]2C)cc1	.	-12	.	.	.	.
CNCCNC[C@H](Cc1cccc2ccccc12)NCCc1ccccc1	-3	5	9	-3	.	.
COC(=O)\C(C(C)=O)=C(/C=C/C=C/N(C)C)N(C)C	14	4	-10	47*	35*	.
CCn1c(SCC(=O)Nc2nccs2)nnc1-c1ccc(C)cc1	-7	.	-3	-2	.	.
COc1cc(OC)cc(C(=O)/C=C2\Sc3ccccc3N2C)c1	-3	1	-1	0	.	.
C[N+]1(C2CCC3CCCC2C3O)CCCC1 (configuration not stated)	10	2	7	59*	74*	0
CC(=O)N(C)C[C@@H]1Oc2c(NC(=O)NC(C)C)cccc2C(=O)N(C)C[C@@H]1C	.	-2	.	.	.	.
O=C(N[C@@H]1CC[C@H](CCn2cc(C3(O)CCCC3)nn2)O[C@@H]1CO)C1CCCC1	.	3	.	.	.	.
C/C(=N\NC(=O)c1cccnc1)c1cccc([N+](=O)[O-])c1	0	2	3	1	.	.
C/C=C/c1cccc(-c2nc(C(=O)N(C)C)cc3c2[C@@H](CCO)N([S@](=O)C(C)(C)C)C3)c1	.	-4	.	.	.	.
NS(=O)(=O)c1cc(C(=O)OCC(=O)Nc2ccc3[nH]c(=O)[nH]c3c2)ccc1Cl	2	4	7	50*	44*	-3
CC(C)(C)OC(=O)N1CC(O)CC1C(=O)OCC(=O)c1ccc(-c2ccccc2)cc1 (configuration not stated)	26	-5	-1	83*	71*	-1
CCOc1cc(/C=C(\C#N)C(=O)NCC2CCCO2)ccc1OCC(N)=O (configuration not stated)	13	-4	1	51*	43*	-2
COc1ccc(OC(=O)C(C)N2C(=O)c3ccccc3C2=O)cc1 (configuration not stated)	-8	-1	5	-3	.	.
O=Nc1c2cc3ccccc3[nH]c-2c2ccccc12	.	0	-2	.	.	.
